We go through one molecule from ChEMBL document CHEMBL3120104, “Discovery of the first C-nucleoside HCV polymerase inhibitor (GS-6620) with demonstrated antiviral response in HCV infected patients” (J Med Chem, 2014).

SMILES strings stand for the structures.

The subject of one series is Rattus norvegicus. Briefly: Toxicity in Sprague-Dawley rat assessed as death at 20 to 40 mg/kg, po qd for 7 days. It is filed as organism-based. Also on record: dose 20-40 mg/kg, route oral. Conditions: in vivo, 168 h.
For series [1], the target named is DNA-directed RNA polymerase, mitochondrial (Homo sapiens) (UniProt O00411). Nature of the series: Inhibition of mitochondrial RNA polymerase (unknown origin) assessed as inhibition of single nucleotide incorporation. Conditions: concentration not given here. In a few lines:
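Reactions started with 500 μM (final) natural NTP or NTP analog. Time-point aliquots were quenched in EDTA/formamide, heated to 65 °C, resolved on 20% polyacrylamide/8 M urea gels, and product formation quantified by phosphorimaging.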

Series [2] is described as follows: Toxicity in po dosed Sprague-Dawley rat assessed as necrosis in organs administered qd for 7 days. To be noted: in vivo. It is filed as organism-based.

Chain of DNA-directed RNA polymerase, mitochondrial (Homo sapiens) (O00411 whole entry): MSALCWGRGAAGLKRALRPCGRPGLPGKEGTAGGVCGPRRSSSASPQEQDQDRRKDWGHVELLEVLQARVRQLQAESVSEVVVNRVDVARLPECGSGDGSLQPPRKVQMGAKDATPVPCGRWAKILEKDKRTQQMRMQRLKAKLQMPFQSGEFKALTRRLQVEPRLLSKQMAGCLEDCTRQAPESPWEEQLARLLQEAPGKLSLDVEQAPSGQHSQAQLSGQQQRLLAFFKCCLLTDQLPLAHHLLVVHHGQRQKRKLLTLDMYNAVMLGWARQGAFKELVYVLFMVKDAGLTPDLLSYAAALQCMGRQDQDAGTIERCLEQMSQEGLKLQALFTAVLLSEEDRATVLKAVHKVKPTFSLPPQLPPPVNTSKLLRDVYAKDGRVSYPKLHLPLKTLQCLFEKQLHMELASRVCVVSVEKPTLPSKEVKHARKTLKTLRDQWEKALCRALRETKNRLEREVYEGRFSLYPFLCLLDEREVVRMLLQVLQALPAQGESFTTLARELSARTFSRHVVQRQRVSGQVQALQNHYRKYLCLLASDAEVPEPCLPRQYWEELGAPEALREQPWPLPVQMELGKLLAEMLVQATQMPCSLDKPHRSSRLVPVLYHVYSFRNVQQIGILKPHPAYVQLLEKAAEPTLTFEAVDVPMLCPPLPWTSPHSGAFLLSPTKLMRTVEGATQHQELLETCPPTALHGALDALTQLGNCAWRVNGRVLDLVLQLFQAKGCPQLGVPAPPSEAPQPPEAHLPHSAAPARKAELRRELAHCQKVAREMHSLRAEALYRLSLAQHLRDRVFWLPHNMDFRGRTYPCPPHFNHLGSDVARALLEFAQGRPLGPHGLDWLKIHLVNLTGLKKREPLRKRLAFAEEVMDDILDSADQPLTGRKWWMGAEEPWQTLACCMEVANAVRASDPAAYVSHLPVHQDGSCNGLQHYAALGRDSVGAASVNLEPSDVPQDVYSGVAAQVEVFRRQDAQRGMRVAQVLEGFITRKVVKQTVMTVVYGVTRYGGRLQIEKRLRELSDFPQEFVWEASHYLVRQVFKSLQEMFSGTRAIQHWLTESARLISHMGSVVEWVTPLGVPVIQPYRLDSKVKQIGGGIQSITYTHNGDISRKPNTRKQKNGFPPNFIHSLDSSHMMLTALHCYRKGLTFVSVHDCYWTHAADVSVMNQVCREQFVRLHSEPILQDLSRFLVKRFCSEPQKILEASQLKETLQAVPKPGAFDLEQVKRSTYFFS

For the molecule `C[C@@]1(O)[C@H](O)[C@@H](CO)O[C@H]1c1ccc2c(N)ncnn12`, the Activity entry in the series on Rattus norvegicus was “Toxic”. In addition, in series [1], the inhibition (commonly the change of the read-out against control, counted positive when it falls) worked out at 21%. In series [2], the NOAEL (as a rule, the highest tested level that showed no adverse finding) at 168 h is less than 5 mg/kg/day.
